Assay results published in PubChem BioAssay AID492951 (Molecular Libraries Program, Specialized Chemistry Center, …, 2010).
The source made the active and inactive calls.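 How the source made its calls: active means inhibition above 10%; inactive means the rest.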

What follows are compounds tested against Hexokinase-4 (Homo sapiens) (UniProt P35557) (assay: hGlck enzyme activity off-target inhibitors – biochemical, recombinant hGlck, counter-screen for TbHK1 inhibitor project (AID 492951)). Settings: G6PDH-coupled NADH absorbance 340 nm, at 10 µM; active compounds read high.
Hexokinase-4 (Homo sapiens), sequence (P35557 whole entry, looked up): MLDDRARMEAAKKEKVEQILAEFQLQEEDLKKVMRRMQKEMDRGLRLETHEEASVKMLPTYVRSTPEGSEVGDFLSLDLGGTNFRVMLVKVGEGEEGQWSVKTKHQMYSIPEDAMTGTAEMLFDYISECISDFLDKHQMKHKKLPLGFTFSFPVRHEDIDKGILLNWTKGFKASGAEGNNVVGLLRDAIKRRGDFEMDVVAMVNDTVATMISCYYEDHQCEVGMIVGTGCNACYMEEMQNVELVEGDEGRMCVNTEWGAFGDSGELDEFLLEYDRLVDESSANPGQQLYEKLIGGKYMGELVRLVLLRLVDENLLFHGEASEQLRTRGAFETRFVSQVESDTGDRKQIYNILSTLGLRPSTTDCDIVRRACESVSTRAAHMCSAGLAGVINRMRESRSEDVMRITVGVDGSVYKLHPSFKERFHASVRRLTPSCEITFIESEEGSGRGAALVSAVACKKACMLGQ
How it was run: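 Test system: recombinant human glucokinase, G6PDH-coupled; Medium: pH 7.9 TEA buffer, MgCl2, NAD+; Also added: 20 mM glucose as reaction starter, plus 1 mM ATP; Compound dosing: single final test compound dose of 10 µM; Schedule: 10 min preincubation at room temperature; Measured by: NADH formation by absorbance at 340 nm; Repeats: triplicate.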

| SMILES | inhibition | outcome |
| --- | --- | --- |
| O=c1c2ccc(F)cc2sn1-c1ccccc1 | 37.8% (active) |  |
| O=C1c2ccccc2S(=O)N1c1ccc(Cl)cc1 (stereo not drawn) | 37.2% (active) |  |
| O=C(Cn1sc2ccccc2c1=O)Nc1cccc(Br)c1 | 22.2% (active) |  |
| OB1OCc2cc(C(F)(F)F)ccc21 |  | inactive |
| COc1ccc(C(=O)N(C)c2cc(Cl)ccc2C(=O)O)cc1 | 6.7% (inactive) |  |
| O=C1c2cc(Br)ccc2S(=O)N1c1ccccc1 (stereo not drawn) |  | inactive |
| CC(C)(C)c1ccc(C(=O)Nc2cc(Cl)ccc2-c2nn[nH]n2)cc1 | 28.4% (active) |  |
| O=C(Cn1sc2ccccc2c1=O)Nc1ccc(I)cc1 | 36.2% (active) |  |
| COc1ccc(NC(=O)c2ccccc2SCc2ccccc2)cc1 | 41.2% (active) |  |
| Cc1ccccc1NC(=O)Cn1sc2ccccc2c1=O |  | inactive |
| COc1ccc(-c2nc3c(Cl)c(Cl)ccc3c(=O)o2)cc1 | 9.2% (inactive) |  |
| O=C(Nc1cc(Cl)ccc1C(=O)O)c1ccc(Cl)cc1 |  | inactive |
| COc1ccc(CC(=O)Nc2cc(Cl)ccc2C(=O)O)cc1 |  | inactive |
| COc1ccc(C(=O)Nc2ccc(Cl)cc2C(=O)O)cc1 |  | inactive |
| O=C(Nc1cc(Cl)ccc1C(=O)O)c1cocn1 |  | inactive |
| CC(C)(C)c1ccc(C(=O)Nc2cc(Br)ccc2C(=O)O)cc1 | 26.2% (active) |  |
| COc1ccc(C(=O)Nc2c(C(=O)O)ccc(Cl)c2Cl)cc1 | 10.6% (inactive) |  |
| O=c1cc(-c2ccccc2)sn1-c1ccccc1 |  | inactive |
| COc1ccc(C(=O)Nc2cc(Cl)ccc2C(N)=O)cc1 | 17.9% (active) |  |

| SMILES | inhibition | outcome |
| --- | --- | --- |
| CC(=O)Nc1ccc2c(=O)n(-c3ccccc3)sc2c1 |  | inactive |
| CC(C)c1ccc(C(=O)Nc2cc(Cl)ccc2C(=O)O)cc1 |  | inactive |
| O=C(Cn1sc2ccccc2c1=O)N1CCOCC1 |  | inactive |
| O=c1c2cc(F)ccc2sn1-c1ccccc1Cl | 14.4% (active) |  |
| CCOC(=O)c1ccncc1NC(=O)c1ccc(OC)cc1 |  | inactive |
| COc1cccc(-n2sc3ccccc3c2=O)c1 | 49.9% (active) |  |
| CN(C)c1ccc(NC(=O)Cn2sc3ccccc3c2=O)cc1 | 14.1% (active) |  |
| O=C(CCn1sc2ccccc2c1=O)Nc1ccccc1 |  | inactive |
| Cc1cccc(C(=O)Nc2cc(Cl)ccc2C(=O)O)c1 |  | inactive |
| COc1ccc(C(=O)O)c(NC(=O)c2ccc(Cl)cc2)c1 | 15.8% (active) |  |
| O=C(Cn1sc2ccccc2c1=O)Nc1ccccc1F |  | inactive |
| Cn1sc(=O)c2ccccc21 | 56.2% (active) |  |
| COc1ccc(C(=O)Nc2cc(Cl)ccc2-c2noc(=O)[nH]2)cc1 | 30.1% (active) |  |
| COc1ccc(NC(=O)Cn2sc3ccccc3c2=O)cc1 |  | inactive |
| COc1ccc(C(=O)Nc2cc(F)ccc2C(=O)O)cc1 |  | inactive |
| COc1ccc(C(=O)Nc2cc(F)cc(F)c2O)cc1 |  | inactive |
| COc1ccc(NC(=O)c2ccccc2C(=O)O)cc1 | 0.9% (inactive) |  |
| COc1ccc(C(=O)Nc2cc(Cl)c(Br)cc2C(=O)O)cc1 | 22.3% (active) |  |
| O=C(Cn1sc2ccccc2c1=O)Nc1ccc(C(F)(F)F)cc1 | 23.8% (active) |  |
